KCNK9 block: human KCNK9 channel inhibition | HEK293 KCNK9, FluxOR thallium flux fluorescence; active compounds read low | B-score at 10 µM | 310,000 tested, 1.2% active | AID 488922;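 active = ratio B-score over 3 SD below the library mean, with starting fluorescence within 5 SD of its mean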;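 also: negative B-score means less thallium flux so channel inhibition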
KCNK3 inh: human KCNK3 channel inhibition, primary screen; O14649; CHO-KCNK3 thallium flux, FluxOR fluorescence; active compounds read low; B-score at 10 µM; 340,000 tested, 0.84% active; AID 602410;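 active = B-score under library mean minus 4 SD, starting fluorescence ratio at most library mean plus 5 SD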;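 also: more negative B-score means stronger inhibition of thallium flux through KCNK3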
hERG protect: hERG (human) protection from proarrhythmic block | Q12809 | CHO-hERG, FluxOR thallium flux, dofetilide IC70 present | activation (rescue from dofetilide block), less the hit threshold, % at 10 µM | 310,000 tested, 0.51% active;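 active = activation above the mean of controls blocked by dofetilide plus 5 SD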;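 also: thallium influx through hERG after potassium depolarization seen as dye fluorescence rise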
Target sequence (Q12809 whole entry, looked up): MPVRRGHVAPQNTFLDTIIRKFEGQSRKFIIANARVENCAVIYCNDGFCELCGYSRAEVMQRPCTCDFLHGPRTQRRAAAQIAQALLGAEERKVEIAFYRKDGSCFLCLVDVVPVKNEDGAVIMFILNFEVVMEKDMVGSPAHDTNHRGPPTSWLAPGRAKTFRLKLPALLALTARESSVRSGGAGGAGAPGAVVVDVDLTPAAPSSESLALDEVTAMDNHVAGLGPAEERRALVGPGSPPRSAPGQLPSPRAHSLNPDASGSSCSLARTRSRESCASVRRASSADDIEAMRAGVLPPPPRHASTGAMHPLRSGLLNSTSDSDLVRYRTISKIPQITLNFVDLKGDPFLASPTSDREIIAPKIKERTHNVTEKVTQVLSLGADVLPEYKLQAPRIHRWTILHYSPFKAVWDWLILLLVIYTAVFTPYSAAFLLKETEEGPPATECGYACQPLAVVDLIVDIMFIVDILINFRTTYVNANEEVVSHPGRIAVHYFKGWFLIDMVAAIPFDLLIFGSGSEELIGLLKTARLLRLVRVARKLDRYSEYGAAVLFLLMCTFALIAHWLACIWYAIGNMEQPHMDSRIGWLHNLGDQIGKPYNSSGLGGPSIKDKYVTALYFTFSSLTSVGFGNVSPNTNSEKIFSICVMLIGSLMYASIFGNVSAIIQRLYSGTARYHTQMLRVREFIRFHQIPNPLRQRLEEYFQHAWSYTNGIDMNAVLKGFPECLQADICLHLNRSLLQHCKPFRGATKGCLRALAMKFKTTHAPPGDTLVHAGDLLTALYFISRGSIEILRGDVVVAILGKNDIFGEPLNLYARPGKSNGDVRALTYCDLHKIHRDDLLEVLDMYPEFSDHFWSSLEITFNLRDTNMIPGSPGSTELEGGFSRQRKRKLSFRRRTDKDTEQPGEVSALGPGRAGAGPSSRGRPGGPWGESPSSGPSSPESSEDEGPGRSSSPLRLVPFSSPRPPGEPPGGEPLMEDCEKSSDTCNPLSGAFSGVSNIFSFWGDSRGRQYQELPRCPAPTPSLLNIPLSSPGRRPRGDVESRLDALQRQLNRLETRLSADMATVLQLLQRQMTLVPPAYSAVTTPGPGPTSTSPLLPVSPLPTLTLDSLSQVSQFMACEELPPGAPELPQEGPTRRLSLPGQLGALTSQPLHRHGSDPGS
Kir21 inh: blocks the mouse Kir2.1 inward-rectifier potassium channel; HEK293-Kir2.1, FluxOR thallium flux fluorescence; active compounds read low; P35561; B-score at 10 µM; 310,000 tested, 0.85% active;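 active = fluorescence ratio B-score at or below minus 3 SD of library scores, with starting-brightness B-score within 2 SD, cut at about -4.2 in these data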;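 also: channel flux triggered by added potassium and thallium sulfate stimulus; B-score of peak minus minimum fluorescence over baseline after thallium stimulus; more negative B-score means stronger Kir2.1 block with less thallium influx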
KCNQ1 pot: potentiates or activates the human KCNQ1 potassium channel | P51787 | CHO-K1 KCNQ1, thallium flux FluxOR fluorescence; active compounds read high | B-score at 10 µM | 310,000 tested, 0.35% active | AID 2648;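 active = fluorescence ratio B-score, a plate-corrected score, at least three library SD, with initial intensity B-score within 5 SD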
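Assay system: CHO-K1 cells stably expressing KCNQ1; Medium: assay buffer with matched DMSO; Also added: K+/Tl+ depolarizing stimulus; Dosing: single dose; Timing: dye 90 min, compound 20 min, room temperature; Measured by: kinetic FluxOR thallium fluorescence, 10-s 1-Hz baseline, 110-s post-stimulus read; Read-out: peak-minus-minimum fluorescence over initial fluorescence, negative-control normalized, B-scored.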
KCNQ1 inh: inhibitors of human KCNQ1 potassium channel | 310,000 tested, 1.3% active | CHO-K1 KCNQ1, FluxOR thallium flux fluorescence; active compounds read high | AID 2642 | B-score at 10 µM | P51787;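 active = compounds whose thallium flux B-score, printed positive for inhibition, exceeds three library SD while starting fluorescence stays within three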;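 also: channel opened by potassium depolarization with thallium stimulus after 20 min compound exposure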
KCNK9 inh conf: confirmation of human KCNK9 potassium channel inhibitors; inhibition, % at 10 µM; HEK293 KCNK9 cells, FluxOR thallium flux fluorescence; AID 492992; 4,900 tested, 43% active; shares compounds with KCNK9 block;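 active = thallium signal inhibited by more than 5 SD of the compound-free buffer control wells, on both duplicate plates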;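 also: 0% = assay buffer control wells without compound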
Kir2-1 spec: mouse Kir2.1 off-target activity of KCNK9 modulators; inhibition, % at 10 µM; shares compounds with KCNK9 block; 4,900 tested, 4% active; Kir2.1 cells, FluxOR thallium flux fluorescence; AID 492993;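 active = thallium signal drop more than 5 SD beyond the mean of the no-compound control wells, seen in both duplicate plates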;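 also: signal is fluorescence rise after thallium addition divided by baseline fluorescence; plate controls were assay buffer only for no effect and full block by chlorpromazine control for full effect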
KCNK9 uninduced: second counter-screen for KCNK9 modulators: effect in non-induced cells | 4,900 tested, 40% active | AID 492997 | inhibition, % at 10 µM | shares compounds with KCNK9 block | non-induced KCNK9-HEK293, FluxOR thallium flux;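 active = thallium signal drop beyond 5 SD of the untreated control mean, on both duplicate plates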;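 also: plate controls were buffer only IC0 wells for no effect and SID17386958 at its maximal inhibitory level for full effect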
Active calls of the source: *; i = inactive; x = no result shown. A selection: hits, their analogues and other compounds. The true share with any hit is near 3.7%.

SMILES | KCNK9 block | KCNK3 inh | hERG protect | Kir21 inh | KCNQ1 pot | KCNQ1 inh | KCNK9 inh conf | Kir2-1 spec | KCNK9 uninduced
CC1CCCCN1C(=O)CSc1nc(C2CC2)nc2c1cnn2-c1ccccc1 (centres undefined) | -11* | i | -10 | 1.3 | i | i | 56%* | i | i
CCOc1ccc(C(=O)NNC(=O)CN2C(=O)NC3(CCCC3)C2=O)cc1 | x | i | x | x | x | x | x | x | x
COc1ccc(Cl)cc1S(=O)(=O)N1CCN(Cc2ccc3c(c2)OCO3)CC1 | i | i | -14 | -0.39 | i | i | x | x | x
CCn1ncc(/C=N\NC(=O)c2ccc3c(c2)c(C)c(C)n3Cc2ccccc2)c1C | -18* | i | 0 | -1.6 | i | i | 60%* | i | 30%*
N#Cc1ccccc1OCC(=O)OCC(=O)Nc1ccc2c(c1)OCO2 | x | i | x | x | x | x | x | x | x
O=C(COc1ccccc1)OCc1cc(-c2ccco2)on1 | x | i | x | x | x | x | x | x | x
CC(Sc1nnc(N)s1)C(=O)c1c(N)n(C)c(=O)n(C)c1=O (centres undefined) | x | i | x | x | x | x | x | x | x
S=C(Nc1ccccc1)Nc1ccc(OCc2ccccc2)cc1 | i | i | -12 | 1 | i | i | x | x | x
COc1cccc(CCNC(=O)c2cc(COc3c(F)cccc3F)on2)c1 | i | i | -12 | 1.6 | i | i | i | i | i
COc1cccc(Nc2nc(-c3sc(NC(=O)c4ccco4)nc3C)cs2)c1 | -11* | i | -26 | -2.9 | i | i | 50%* | i | i
Cc1ccc(OCCOCCOc2cccc3cccnc23)c(Br)c1 | i | i | -10 | -1.9 | i | i | i | i | i
CCOC(=O)NC(=O)CSc1nc(-c2ccc(C)c(C)c2)cn1-c1ccccc1 | -8.2* | i | -10 | -1.2 | i | i | 42%* | i | 36%*
Cc1ccc(S(=O)(=O)N2CCN(C(=O)Cn3c(=O)oc4ccccc43)CC2)c(C)c1 | x | i | x | x | x | x | x | x | x
O=C(NCC1CC1)C1(C(F)(F)F)CC(CCc2ccccc2)CCCO1 (centres undefined) | i | i | -8 | 1.1 | i | i | i | i | i
O=C(OCC(=O)c1cccs1)c1ccccc1 | i | i | -12 | 0.23 | i | i | x | x | x
N#C/C(=C/c1ccc(N2CCCCCC2)o1)c1ccc(F)cc1 | -9.3* | -11* | -14 | 0.43 | i | i | 58%* | i | 70%*
Fc1ccc(-[n+]2nc(Nc3ccccc3)sc2-c2c3ccccc3cc3ccccc23)cc1 | -12* | i | -21 | -1.2 | i | 11* | 34%* | i | i
CCOC(=O)N1CCN(C(=O)CSc2nc3nc(C)cc(C)n3n2)CC1 | x | i | x | x | x | x | x | x | x
O=C(NCc1ccco1)C12CC3CC(CC(C3)C1)C2 | i | i | 0 | -0.02 | i | i | x | x | x
NS(=O)(=O)c1ccc(NC(=O)COC(=O)CCc2ccccc2)cc1 | i | i | -16 | 2.7 | i | i | x | x | x
Cc1ccc(C)c(N2CCN(C(=O)c3cc4sccc4n3C)CC2)c1 | i | i | -15 | -0.09 | i | i | x | x | x
CCN(CC)S(=O)(=O)c1cccc(C(=O)OCC(=O)NCc2ccccc2OC)c1 | i | i | -18 | -1.3 | i | i | x | x | x
COc1ccc(N2CC(C)Cn3c2nc2c3c(=O)n(Cc3ccc(C)cc3)c(=O)n2C)c(OC)c1 (centres undefined) | i | i | -15 | -0.63 | i | i | i | i | i
C=CCn1c(SCC(=O)N2c3ccccc3Sc3ccccc32)nnc1-c1ccco1 | i | i | -16 | -0.31 | i | i | x | x | x
O=C(Nc1cccc(C(F)(F)F)c1)C(Sc1ncnc2ccccc12)c1ccccc1 (centres undefined) | i | i | -12 | 0.93 | i | i | x | x | x
SMILES | KCNK9 block | KCNK3 inh | hERG protect | Kir21 inh | KCNQ1 pot | KCNQ1 inh | KCNK9 inh conf | Kir2-1 spec | KCNK9 uninduced
O=C(C1CCN(S(=O)(=O)c2ccc(Br)s2)CC1)N1CCc2ccccc21 | i | i | -11 | 0.31 | i | i | i | i | i
CCOc1ccccc1N1CCN(C(=O)C2c3ccccc3Oc3ccccc32)CC1 | -12* | -9.3* | -9 | 1.8 | i | i | 45%* | i | 36%*
COc1ccccc1NC(=O)c1ccc(-c2ccc(Br)cc2)o1 | -11* | i | -2 | 1.8 | i | i | 33%* | i | 30%*
CSc1ccc(/C=N/N2CCN(Cc3ccc(C)cc3C)CC2)cc1 | i | i | -9 | 1.5 | i | i | i | i | i
CCCN(CCC)S(=O)(=O)c1cccc(-c2csc(C)n2)c1 | i | i | -17 | -2.7 | i | i | i | 28%* | i
CCC(C)n1c(SCc2ccc([N+](=O)[O-])cc2)nc2ccsc2c1=O (centres undefined) | -13* | i | -8 | -2.4 | i | i | 69%* | i | 44%*
Nc1nnc(CC(=O)N/N=C/c2ccccc2OCc2ccc(F)cc2)s1 | i | i | -12 | 0.28 | i | i | x | x | x
O=C(Cn1cc(C(=O)c2cccs2)c2ccccc21)NC1CCCCC1 | -12* | i | -9 | 0.74 | i | i | 54%* | i | 28%*
O=C1/C(=C/c2cccs2)Cc2ccccc21 | i | i | -10 | 1.1 | i | i | x | x | x
Oc1oc(-c2ccccc2)nc1C=Nc1cccc2ccccc12 | -9.9* | i | 0 | -1.1 | i | i | i | i | 45%*
C=C1CCN([C@H](C(=O)OCc2cccc(C)c2)C(C)C)S(=O)(=O)c2ccccc21 | -9* | i | -12 | -1.2 | i | i | 46%* | i | i
COc1ccc(NC2CCCN(C(=O)c3cn(C)c4ccccc34)C2)cc1 (centres undefined) | i | i | -6 | -0.96 | i | i | i | i | i
COc1cccc(CC2(CO)CCCN(Cc3sc(N4CCCC4)nc3Cl)C2)c1 (centres undefined) | i | i | -13 | -1.3 | i | i | i | i | i
O=C1c2cccc(OCc3ccc(F)cc3)c2CCN1Cc1ccccc1 | -11* | i | -8 | -0.71 | i | i | 70%* | i | 48%*
CCN(CC)S(=O)(=O)c1ccc(N2CCOCC2)c(NC(=O)c2ccc3ccccc3c2)c1 | -9.9* | i | -3 | 0.02 | i | i | i | i | 28%*

Source: PubChem BioAssay
